Series [1] relates to progressive or refractory brain tumors. Put plainly: Tumor response assessment. Format: in vivo, human. In outline:
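Oral once-daily dosing, 21 of 28 days, for up to 26 courses. Response by bi-dimensional MR measurement. CR: all enhancing tumor gone. PR: ≥50% reduction. Both held ≥8 weeks on stable or decreasing corticosteroids. PD: >25% increase from smallest measurement, new lesion, or neurologic worsening. Patients receiving ≥1 dose evaluable.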

The conditions of series [2]: cited from earlier work.
The conditions of series [3]: cited from earlier work. This is another data set of the same source.
For series [4] the following is noted: daily, 21 days followed by 7-day rest, adults; cited from earlier work.

The text below walks through data of paper PMC8414988 (Pediatric blood & cancer, 2021).

On to `CC(=O)c1c(C)c2cnc(Nc3ccc(N4CCNCC4)cn3)nc2n(C2CCCC2)c1=O` [palbociclib], for which, in series [1] (Stratum I and II), the objective response result is recorded as “No patients on either stratum had an objective response”. Further, the time on treatment is on record as 4 courses in series [1] (Stratum II, 3 subjects (2 at 50 mg/m^2 and 1 at 75 mg/m^2)); 6 courses in series [1] (one patient with GBM, 75 mg/m^2); 18 courses in series [1] (one patient with anaplastic ependymoma, Stratum I, 75 mg/m^2). Besides, the solubility result in series [2] is recorded as “pH-dependent solubility”. The permeability entry in series [3] was “high permeability”. For the same compound, the “adult MTD” value in series [4] is reported as 125 mg.
